From ChEMBL document CHEMBL3243931, “Dihydroretinoic acids and their derivatives. Synthesis and biological activity” (1977) come the findings set out here.

Assay [1] relates to Hamster. The assay can be described thus: Reversal of keratinized lesions in vitamin A deficient hamster tracheal organ culture assessed as cultures with keratin and keratohyaline granules at 1 uM after 7 days (reference value: 93%). Format: functional, Cricetinae, Trachea.
For assay [2], the system named is Hamster. The assay can be described thus: Reversal of keratinized lesions in vitamin A deficient hamster tracheal organ culture assessed as cultures with keratin and keratohyaline granules at 10 nM after 7 days (reference value: 93%). Format: functional, Cricetinae, Trachea.
Assay [3] has as its system Hamster. The assay can be described thus: Reversal of keratinized lesions in vitamin A deficient hamster tracheal organ culture assessed as cultures with keratin and keratohyaline granules at 0.1 uM after 7 days (reference value: 93%). The class given is functional, Cricetinae, Trachea.
Assay [4] deals with Hamster. The assay can be described thus: Reversal of keratinized lesions in vitamin A deficient hamster tracheal organ culture assessed as cultures with keratin and keratohyaline granules at 1 nM after 7 days (reference value: 93%). Format: functional, Cricetinae, Trachea.
Assay [5] deals with Mus musculus. The assay can be described thus: Activity against chemically-induced skin papillomas in Swiss albino mouse assessed as change in total papilloma diameter at 10 mg/kg/day, ip administered five times per week for 2 weeks measured on day 14. Format: functional. To be noted: route intraperitoneal.
For assay [6], the system named is Mus musculus. The assay can be described thus: Activity against chemically-induced skin papillomas in Swiss albino mouse assessed as change in total papilloma diameter at 80 mg/kg/day, ip administered five times per week for 2 weeks measured on day 14. Format: functional. To be noted: route intraperitoneal.
Assay [7] in a line: Increase in RNA content in mouse epidermal cells at 10 nM after 3 days. The class given is functional. An outline of the steps:
(§1)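 Mouse skin epidermal cell cultures grown 3 days with retinoid added from Me2SO stock (final Me2SO ≤1.0%); controls received equivalent Me2SO and no retinoid. RNA measured; value is percentage increase over control cultures; 6–9 cultures per concentration.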

A short description of assay [8]: Increase in RNA content in mouse epidermal cells at 1 nM after 3 days. Format: functional. An outline of the steps:
as §1

Assay [9] in a line: Increase in RNA content in mouse epidermal cells at 0.1 nM after 3 days. Format: functional. An outline of the steps: as §1
Assay [10] deals with Mus musculus. Kind of assay: Activity against chemically-induced skin papillomas in Swiss albino mouse assessed as change in total papilloma diameter at 40 mg/kg/day, ip administered five times per week for 2 weeks measured on day 14. Format: functional. To be noted: route intraperitoneal.
Assay [11] has as its system Mus musculus. Kind of assay: Activity against chemically-induced skin papillomas in Swiss albino mouse assessed as change in total papilloma diameter at 160 mg/kg/day, ip administered five times per week for 2 weeks measured on day 14. The class given is functional. To be noted: route intraperitoneal.
The species named for assay [12] is Mus musculus. Kind of assay: Increase in DNA content in mouse epidermal cells. Format: functional, cell-based. An outline of the steps:
(§2)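 Mouse skin epidermal cell cultures with retinoid added to the medium from Me2SO stock (final Me2SO ≤1.0%); controls given equivalent Me2SO; increase in DNA or protein content measured relative to cultures without retinoid.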

A short description of assay [13]: Increase in RNA content in mouse epidermal cells at 1 uM after 3 days. The class given is functional. An outline of the steps: as §1
The nature of assay [14]: Increase in RNA content in mouse epidermal cells at 0.1 uM after 3 days. The class given is functional. An outline of the steps: as §1
Assay [15] is filed under the species Mus musculus. The assay can be described thus: Increase in protein content in mouse epidermal cells. Format: functional, cell-based. An outline of the steps:
as §2

The source made the active and inactive calls. No cut-off for these calls is given here.

On to `COc1cc(C)c(/C=C/C(C)=C/C=C/C(C)=C/C(=O)O)c(C)c1C` [ACITRETIN], for which the Activity in the assay with Hamster [1] was 0%; in the assay on Hamster [2], 35%; with Hamster [4], 100%; with Mus musculus [5], -43%. Moreover, in the assay with Hamster [3], the “Cultures with keratinized lesions” value turned out to be 0%.
As to `COC(=O)/C=C(C)/C=C/C=C(\C)CCc1c(C)cc(N(C)C)cc1C`, the Activity with Mus musculus [6] worked out at 20%.
`CC1=C(/C=C/C(C)=C/C=C/C(C)=C/C(=O)O)C(C)(C)CCC1` [TRETINOIN]: the Activity in the assay on Hamster [2] is listed as 3%; in assay [7], 100%; in the assay with Hamster [4], 0%; in assay [8], 68%; in assay [9], 19%; with Mus musculus [10], -55%. Besides, the “Cultures with keratinized lesions” value in the assay with Hamster [3] is 0%.
Take `CCOC(=O)CC(C)/C=C/C=C(C)/C=C/C1=C(C)CCCC1(C)C` (stereo not drawn): the Activity in the assay on Mus musculus [11] is -14%; in the assay on Hamster [2], 83%; in [7], 12%; in assay [13], 69%; in assay [14] it was 13%; in assay [8] it was 12%. Further, the outcome in the assay listed under Mus musculus [12] and in the assay listed under Mus musculus [15] was Active. The “Cultures with keratinized lesions” value in the assay with Hamster [3] is 12%.
For the compound `COc1cc(C)c(CC/C(C)=C/C=C/C(C)=C/C(=O)O)c(C)c1C`, the Activity in the assay with Hamster [1] is 0%; in the assay with Hamster [2], 85%; in the assay on Mus musculus [6] it was -35%. The “Cultures with keratinized lesions” value in the assay on Hamster [3] stood at 63%.
For `COC(=O)/C=C(\C)CC/C=C(C)/C=C/c1c(C)cc(C)c(Cl)c1C`, the Activity in the assay with Mus musculus [6] amounted to 29%.
As for `CCOC(=O)/C=C(C)/C=C/C=C(C)/C=C/C1=C(C)CCCC1(C)C`, the Activity with Hamster [2] is recorded as 0%; in [7], 57%; in [13] it was 123%; in assay [14] it was 102%; with Mus musculus [6] it was -47%; in assay [8], 23%. The “Cultures with keratinized lesions” value in the assay with Hamster [3] turned out to be 0%.
Consider `CC1=C(CC/C(C)=C/C=C/C(C)=C\C(=O)O)C(C)(C)CCC1`, for which the Activity in the assay on Mus musculus [6] is -28%.
Take `COC(=O)/C=C(C)/C=C/C=C(C)/C=C/C1=C(C)CCCC1(C)C` [RETINOIC ACID METHYL ESTER]: the Activity turned out to be 0% in the assay on Hamster [2]; 25% in assay [7]; 126% in assay [13]; 75% in assay [14]; 8% in assay [8]. Moreover, the “Cultures with keratinized lesions” value with Hamster [3] is 0%.
Regarding `CC1=C(CC/C(C)=C/C=C/C(C)=C/C(=O)O)C(C)(C)CCC1`, the outcome in the assay listed under Mus musculus [12] and in the assay listed under Mus musculus [15] was Active. The Activity in the assay with Hamster [2] is reported as 25%; in assay [7], 82%; in assay [13], 106%; in assay [14] it was 115%; in the assay on Mus musculus [6], -33%; in [8], 1%. The “Cultures with keratinized lesions” value with Hamster [3] was 0%.
Consider `CC1=C(/C=C/C(C)C/C=C/C(C)=C/C(=O)O)C(C)(C)CCC1` (racemic), for which the result in the assay listed under Mus musculus [12] and in the assay listed under Mus musculus [15] was Active. For the same compound, the Activity turned out to be 96% with Hamster [2]; 28% in [7]; 118% in assay [13]; 29% in assay [14]; 3% in assay [8]. In addition, the “Cultures with keratinized lesions” value in the assay on Hamster [3] worked out at 52%.
For `COC(=O)/C=C(\C)CC/C=C(C)/C=C/C1=C(C)CCCC1(C)C`, the outcome in the assay listed under Mus musculus [12] and in the assay listed under Mus musculus [15] was Active. In addition, the Activity in the assay with Hamster [2] is given as 83%; in assay [7], 9%; in [13], 21%; in [14], 5%; in the assay on Mus musculus [6] it was -13%; in assay [8], 3%. In addition, the “Cultures with keratinized lesions” value in the assay on Hamster [3] is on record as 24%.
As to `CC(/C=C/C1C(C)CCCC1(C)C)=C\C=C\C(C)=C\C(=O)O` (stereo not drawn), the results for the Activity in the assay on Hamster [2], in the assay with Hamster [4] and in the assay with Mus musculus [5] were 0%, 6% and -9%, respectively. The “Cultures with keratinized lesions” value in the assay with Hamster [3] is listed as 0%.
With `COc1cc(C)c(/C=C/C(C)=C/CC/C(C)=C/C(=O)O)c(C)c1C`, the Activity in the assay with Hamster [1] is 0%; in the assay on Mus musculus [11] it was -66%; with Hamster [2], 86%; in the assay with Mus musculus [6] it was -17%. The “Cultures with keratinized lesions” value with Hamster [3] stood at 44%.
For `COC(=O)/C=C(C)/C=C/C=C(\C)CCc1c(C)cc(OC)c(Cl)c1C`, the Activity in the assay on Mus musculus [6] is on record as 1%.
Turning to `COC(=O)/C=C(\C)CC/C=C(C)/C=C/c1c(C)cc(OC)c(Cl)c1C`, the Activity with Mus musculus [6] was determined as 29%.
